For experiment [1], the system named is Acinetobacter baumannii. In words: Potentiation of ciprofloxacin-induced antibiotic activity against Acinetobacter baumannii ATCC 17978 assessed as MIC fold reduction at 8 ug/ml after 18 hrs by microbroth dilution method. Type of experiment: functional. Conditions: dose 8 µg/ml. The method, boiled down: (§1)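 Adjuvant held at a fixed 8 μg/mL while the antibiotic was 2-fold serially diluted in Mueller-Hinton broth (MHB), per CLSI microbroth dilution. Overnight cultures were adjusted in saline to 0.5 McFarland, then diluted 1:50 in MHB to about 5 × 10^5 CFU/mL final, and incubated 18 h at 37 °C. MIC was the lowest concentration with no visible turbidity, confirmed at 590 nm. Fold potentiation = MIC alone / MIC with adjuvant.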

Experiment [2] has as its system Escherichia coli. The experiment can be described thus: Potentiation of piperacilin-induced antibiotic activity against Escherichia coli ATCC 25922 assessed as MIC fold reduction at 8 ug/ml after 18 hrs by microbroth dilution method. Type of experiment: functional. The conditions noted are these: dose 8 µg/ml. (Dilution methods test growth across graded concentrations, often in twofold steps.)

Experiment [3] relates to Acinetobacter baumannii. In words: Potentiation of minocycline-induced antibiotic activity against Acinetobacter baumannii ATCC 17978 assessed as MIC fold reduction at 8 ug/ml after 18 hrs by microbroth dilution method. Type of experiment: functional. The conditions noted are these: dose 8 µg/ml. The method, boiled down: as §1
Experiment [4] relates to Pseudomonas aeruginosa. The experiment can be described thus: Potentiation of erythromycin-induced antibiotic activity against Pseudomonas aeruginosa PAO1 assessed as MIC fold reduction at 8 ug/ml after 18 hrs by microbroth dilution method. Conditions: dose 8 µg/ml. It is filed as functional. The method, boiled down:
as §1

The test system of experiment [5] is Pseudomonas aeruginosa. The experiment can be described thus: Potentiation of cindamycin-induced antibiotic activity against Pseudomonas aeruginosa PAO1 assessed as MIC fold reduction at 8 ug/ml after 18 hrs by microbroth dilution method. It is filed as functional. The conditions noted are these: dose 8 µg/ml. The method, boiled down:
as §1

The subject of experiment [6] is Pseudomonas aeruginosa. The experiment can be described thus: Potentiation of pleuromutilin-induced antibiotic activity against Pseudomonas aeruginosa PAO1 assessed as MIC fold reduction at 8 ug/ml after 18 hrs by microbroth dilution method. Type of experiment: functional. Conditions: dose 8 µg/ml.
For experiment [7], the system named is Staphylococcus aureus. In words: Antibacterial activity against Staphylococcus aureus ATCC 29213 assessed as reduction in bacterial growth after 18 hrs by microbroth dilution method. It is filed as functional. The method, boiled down:
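CLSI broth microdilution. Overnight cultures were adjusted in saline to 0.5 McFarland, diluted 1:50 in Mueller-Hinton broth (MHB), and inoculated at about 5 × 10^5 CFU/mL. Agents were 2-fold serially diluted in MHB, mixed 1:1 with inoculum, and held at 37 °C for 18 h. MIC was the lowest concentration with no visible turbidity, confirmed at 590 nm.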

In experiment [8] the test system is Pseudomonas aeruginosa. In words: Potentiation of cefotaxime-induced antibiotic activity against MDR clinical isolate Pseudomonas aeruginosa PA260 assessed as MIC fold reduction at 8 ug/ml after 18 hrs by microbroth dilution method. Type of experiment: functional, organism-based. Conditions: dose 8.0 µg/ml. In outline:
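Initial screen in MHB using a fixed 8 μg mL−1 of adjuvant combined with each antibiotic under 2-fold dilution. Broth microdilution used about 5 × 10^5 CFU/mL at 37 °C for 18 h, with visible turbidity read and confirmed at 590 nm. Fold-potentiation = antibiotic MIC alone ÷ antibiotic MIC with adjuvant.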

In experiment [9] the test system is Pseudomonas aeruginosa. In words: Potentiation of ceftazidime-induced antibiotic activity against […] Pseudomonas aeruginosa PAO1 assessed as MIC fold reduction at 8 ug/ml after 18 hrs by microbroth dilution method. Type of experiment: functional, organism-based. The conditions noted are these: dose 8.0 µg/ml. The method, boiled down:
as §1

Experiment [10] relates to Pseudomonas aeruginosa. In words: Potentiation of ceftazidime-induced antibiotic activity against MDR clinical isolate Pseudomonas aeruginosa PA264 assessed as MIC fold reduction at 8 ug/ml after 18 hrs by microbroth dilution method. Type of experiment: functional, organism-based. Conditions: dose 8.0 µg/ml. In outline:
as §1

Experiment [11] concerns Pseudomonas aeruginosa. The experiment can be described thus: Potentiation of ceftolozane-induced antibiotic activity against MDR clinical isolate Pseudomonas aeruginosa PA260 assessed as MIC fold reduction at 8 ug/ml after 18 hrs by microbroth dilution method. Type of experiment: functional, organism-based. The conditions noted are these: dose 8.0 µg/ml. The method, boiled down:
as §1

Experiment [12] relates to Pseudomonas aeruginosa. The experiment can be described thus: Antibacterial activity against colistin-resistant clinical isolate Pseudomonas aeruginosa PA91433 assessed as reduction in bacterial growth after 18 hrs by microbroth dilution method. It is filed as functional. In outline: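 Broth microdilution per CLSI in Mueller-Hinton broth (MHB). Overnight cultures were adjusted to 0.5 McFarland in saline, diluted 1:50 in MHB, and added at about 5 × 10^5 CFU/mL final to equal volumes of 2-fold serial dilutions of agent. Incubation was 18 h at 37 °C. MIC was the lowest concentration with no visible turbidity, confirmed by absorbance at 590 nm.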

Experiment [13] has as its system Pseudomonas aeruginosa. In words: Antibacterial activity against MDR clinical isolate Pseudomonas aeruginosa PA262 assessed as reduction in bacterial growth after 18 hrs in presence of cefiderocol by microbroth dilution method. It is filed as functional. The method, boiled down: (§2)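 Checkerboard in MHB (iron-replete, not iron-depleted CAMHB). Cefiderocol was 2-fold serially diluted along one axis and the adjuvant along the other. Inoculum was 0.5 McFarland diluted 1:50, about 5 × 10^5 CFU/mL final. Incubation was 18 h at 37 °C, with turbidity read visually and confirmed at 590 nm. FIC was the MIC in combination over the MIC alone for each agent, and the FIC index was their sum. Cut-offs were ≤0.5 synergy, >0.5–4 additive, >4 antagonism.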

Experiment [14] relates to Pseudomonas aeruginosa. In words: Antibacterial activity against MDR clinical isolate Pseudomonas aeruginosa PA264 assessed as reduction in bacterial growth after 18 hrs in presence of cefiderocol by microbroth dilution method. Type of experiment: functional. In outline:
(§3)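 Checkerboard in MHB. Cefiderocol was 2-fold serially diluted along one axis and the adjuvant along the other. Inoculum was prepared from 0.5 McFarland saline suspensions diluted 1:50 in MHB, giving about 5 × 10^5 CFU/mL final. Plates ran 18 h at 37 °C, with turbidity confirmed at 590 nm. FIC = combination MIC ÷ MIC alone for each agent, and FIC index = sum of both. Interpretation: ≤0.5 synergy, >0.5–4 additive, >4 antagonism.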

The test system of experiment [15] is Pseudomonas aeruginosa. The experiment can be described thus: Antibacterial activity against MDR clinical isolate Pseudomonas aeruginosa PA100036 assessed as reduction in bacterial growth after 18 hrs in presence of cefiderocol by microbroth dilution method. It is filed as functional. In outline: as §3
Experiment [16] relates to Pseudomonas aeruginosa. The experiment can be described thus: Antibacterial activity against MDR clinical isolate Pseudomonas aeruginosa PA101885 assessed as reduction in bacterial growth after 18 hrs in presence of cefiderocol by microbroth dilution method. It is filed as functional. The method, boiled down:
as §2

Experiment [17] deals with Pseudomonas aeruginosa. The experiment can be described thus: Antibacterial activity against MDR clinical isolate Pseudomonas aeruginosa PA86052 assessed as reduction in bacterial growth after 18 hrs in presence of cefiderocol by microbroth dilution method. Type of experiment: functional. In outline:
as §3

Experiment [18] relates to Pseudomonas aeruginosa. In words: Antibacterial activity against MDR clinical isolate Pseudomonas aeruginosa PA88949 assessed as reduction in bacterial growth after 18 hrs in presence of cefiderocol by microbroth dilution method. It is filed as functional. The method, boiled down:
as §3

Experiment [19] deals with Pseudomonas aeruginosa. In words: Antibacterial activity against colistin-resistant clinical isolate Pseudomonas aeruginosa PA91433 assessed as reduction in bacterial growth after 18 hrs in presence of cefiderocol by microbroth dilution method. Type of experiment: functional. In outline: as §2
The subject of experiment [20] is Pseudomonas aeruginosa. In words: Antibacterial activity against MDR clinical isolate Pseudomonas aeruginosa PA262 assessed as potentiation of cefiderocol antibacterial activity by measuring FIC index after 18 hrs by microbroth dilution method. Type of experiment: functional. The method, boiled down:
as §3

For experiment [21], the system named is Pseudomonas aeruginosa. In words: Antibacterial activity against MDR clinical isolate Pseudomonas aeruginosa PA101885 assessed as potentiation of cefiderocol antibacterial activity by measuring FIC index after 18 hrs by microbroth dilution method. It is filed as functional. The method, boiled down: as §3
Experiment [22] concerns Acinetobacter baumannii. The experiment can be described thus: Antibacterial activity against Acinetobacter baumannii LAC-4 assessed as potentiation of cefiderocol antibacterial activity by measuring FIC after 18 hrs by microbroth dilution method. It is filed as functional. In outline:
(§4)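 Checkerboard in Mueller-Hinton broth: cefiderocol 2-fold diluted on one axis, adjuvant 2-fold on the other. Overnight cultures were adjusted to 0.5 McFarland in saline, diluted 1:50 in MHB, and inoculated at about 5 × 10^5 CFU/mL. Incubation was 18 h at 37 °C. Turbidity was read visually and confirmed at 590 nm. FIC index = FIC of antibiotic + FIC of adjuvant; ≤0.5 synergy, >4 antagonism.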

Experiment [23] has as its system Enterobacter cloacae. The experiment can be described thus: Antibacterial activity against Enterobacter cloacae 117029 assessed as reduction in bacterial growth after 18 hrs in presence of cefiderocol by microbroth dilution method. Type of experiment: functional. In outline:
as §4

Structures are written as SMILES. The source made the active and inactive calls.

The values below come from ChEMBL document CHEMBL5136969, “A niclosamide-tobramycin hybrid adjuvant potentiates cefiderocol against P. aeruginosa” (2021).

In general, MIC refers to the lowest concentration that inhibits growth of the organism. Take `NC[C@H]1O[C@H](O[C@H]2[C@H](OCCCCc3cn(-c4ccc(NC(=O)c5cc(Cl)ccc5O)cc4)nn3)[C@@H](O[C@H]3O[C@H](CO)[C@@H](O)[C@H](N)[C@H]3O)[C@H](N)C[C@@H]2N)[C@H](N)C[C@@H]1O`: the “fold change (FC)” value in experiment [1], in experiment [2], in experiment [3], in experiment [4], in experiment [5] and in experiment [6] was 4 throughout. Moreover, the MIC in experiment [7] is over 128 µg/mL; in [12], over 128 µg/mL; in experiment [13], 1 µg/mL; in [14], 0.125 µg/mL; in experiment [15], 0.25 µg/mL; in experiment [16], 2 µg/mL. The minimal inhibitory concentration (MIC) in experiment [17] turned out to be 0.25 µg/mL; in experiment [18], 0.25 µg/mL; in [19], 1 µg/mL; in [23], 4 µg/mL. Also, the result in [8], in [9], in [10] and in experiment [11] was Active. The FIC came out at 0.25 in experiment [20], 0.017 in experiment [21] and 1 in experiment [22].
